Data reported in ChEMBL document CHEMBL3526081 (Drug Metab Dispos, 2011).

Each molecule was assayed on Liver microsome (assay: Retention time in Sprague-Dawley rat liver microsomes treated with 100 uM cinobufagin at 37 degC after 30 mins by UFLC-DAD-ESI-MS analysis). Details: 0.5 h.
Format: ADME
How it was run: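 Male Sprague-Dawley rat microsomes (0.3 mg/ml) were incubated with CB (100 µM) at 37°C for 30 min, with and without NADPH-generating system. Separation was on an ODS column at 40°C using an acetonitrile/0.5% formic acid water gradient at 0.4 ml/min, with DAD detection at 294 nm plus ESI-MS.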
CC(=O)O[C@H]1[C@H]2O[C@]23[C@@H]2CC[C@@H]4C[C@H](O)CC[C@]4(C)[C@H]2CC[C@]3(C)[C@H]1c1ccc(=O)oc1 showed a Retention_time of 10.59 min. C[C@]12CC[C@H](O)C[C@H]1CC[C@@H]1[C@@H]2CC[C@]2(C)[C@@H](c3ccc(=O)oc3)[C@@H](O)[C@H]3O[C@]132 [DESACETYLCINOBUFAGIN] gave a Retention_time of 6.95 min. In the case of C[C@]12CC[C@@H](O)C[C@H]1CC[C@@H]1[C@@H]2CC[C@]2(C)[C@@H](c3ccc(=O)oc3)[C@@H](O)[C@H]3O[C@]132, the Retention_time is reported as 8.32 min.
